Measured values taken from ChEMBL document CHEMBL5724801, “EUbOPEN Chemogenomics Library - Multiplex” (2024).
“And” between values parts separate entries of the source, which are not always exact repeats. Equal values may be shown once.

Columns and labels:
Fibroblast = assay: Multiplex assay against human fibroblast; type: toxicity, cell-based
How it was run: (§1)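 Per cents of healthy-nucleus cells form the tubulin, mitochondrial-mass and membrane-permeability phenotype values. Live cells were stained at seeding with Hoechst33342, BioTracker Green Microtubule Cytoskeleton Dye, MitoTracker Red and Annexin V Alexa Fluor 680. After compound addition they were imaged on a CQ1 microscope at 37°C and 5% CO2, and CellPathfinder machine-learning gating split them into Hoechst high-intensity objects or normal cells, normal cells into healthy, pyknosed or fragmented nuclei, and pyknosed cells into mitotic or apoptotic.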

U2OS = assay: Multiplex assay against U2OS; type: toxicity, cell-based; settings: human; how it was run: as §1
[1] = 24 h, 1 µM, compound concentration 1 uM
[2] = 24 h, 10 µM, compound concentration 10 uM
[3] = 48 h, 1 µM, compound concentration 1 uM
[4] = 48 h, 10 µM, compound concentration 10 uM
[5] = 12 h, 1 µM, compound concentration 1 uM
[6] = 12 h, 10 µM, compound concentration 10 uM

Compound: CN1CCN2c3ccccc3Cc3ccccc3C2C1.Cl (stereo not drawn) [MIANSERIN HYDROCHLORIDE]
- Total Cell Count (Fibroblast; [1]): 143 and 119
- Population Apoptotic (%) (Fibroblast; [2]): 61% and 48%
- Population Fragmented Nuclei (%) (Fibroblast; [2]): 14% and 31%
- Population Healthy Nuclei (%) (Fibroblast; [2]): 73% and 47%
- Population Hoechst High Intensity Objects (%) (Fibroblast; [2]): 5% and 4%
- Population Membrane Permeable-Phenotype (%) (Fibroblast; [2]): 0% and 10%
- Population Mitochondria Different-Phenotype (%) (Fibroblast; [2]): 1% and 5%
- Population Mitotic Cells (%) (Fibroblast; [2]): 38% and 52%
- Population Normal (%) (Fibroblast; [2]): 95%
- Population Pyknosed Nuclei (%) (Fibroblast; [2]): 11% and 20%
- Total Cell Count (Fibroblast; [2]): 120 and 127
- Population Apoptotic (%) (Fibroblast; [3]): 78% and 46%
- Population Fragmented Nuclei (%) (Fibroblast; [3]): 35% and 36%
- Population Healthy Nuclei (%) (Fibroblast; [3]): 55% and 51%
- Population Hoechst High Intensity Objects (%) (Fibroblast; [3]): 2% and 3%
- Population Membrane Permeable-Phenotype (%) (Fibroblast; [3]): 0% and 3%
- Population Mitochondria Different-Phenotype (%) (Fibroblast; [3]): 2% and 10%
- Population Mitotic Cells (%) (Fibroblast; [3]): 21% and 53%
- Population Normal (%) (Fibroblast; [3]): 97% and 96%
- Population Pyknosed Nuclei (%) (Fibroblast; [3]): 9% and 11%
- Population Tubulin-Different-Phenotype (%) (Fibroblast; [3]): 35% and 50%
- Total Cell Count (Fibroblast; [3]): 151 and 116
- Population Apoptotic (%) (Fibroblast; [4]): 57% and 38%
- Population Fragmented Nuclei (%) (Fibroblast; [4]): 15% and 29%
- Population Healthy Nuclei (%) (Fibroblast; [4]): 71% and 55%
- Population Hoechst High Intensity Objects (%) (Fibroblast; [4]): 5% and 3%
- Population Membrane Permeable-Phenotype (%) (Fibroblast; [4]): 0% and 10%
- Population Mitochondria Different-Phenotype (%) (Fibroblast; [4]): 2% and 1%
- Population Mitotic Cells (%) (Fibroblast; [4]): 42% and 61%
- Population Normal (%) (Fibroblast; [4]): 94% and 96%
- Population Pyknosed Nuclei (%) (Fibroblast; [4]): 12% and 14%
- Population Tubulin-Different-Phenotype (%) (Fibroblast; [4]): 16% and 37%
- Total Cell Count (Fibroblast; [4]): 115 and 125
- Population Apoptotic (%) (U2OS; [5]): 91% and 83%
- Population Fragmented Nuclei (%) (U2OS; [5]): 35% and 16%
- Population Healthy Nuclei (%) (U2OS; [5]): 56% and 77%
- Population Hoechst High Intensity Objects (%) (U2OS; [5]): 3% and 1%
- Population Membrane Permeable-Phenotype (%) (U2OS; [5]): 7% and 3%
- Population Mitochondria Different-Phenotype (%) (U2OS; [5]): 4% and 3%
- Population Mitotic Cells (%) (U2OS; [5]): 8% and 16%
- Population Normal (%) (U2OS; [5]): 96% and 98%
- Population Pyknosed Nuclei (%) (U2OS; [5]): 7% and 5%
- Population Tubulin-Different-Phenotype (%) (U2OS; [5]): 5% and 2%
- Total Cell Count (U2OS; [5]): 162 and 109
- Population Apoptotic (%) (U2OS; [6]): 78% and 86%
- Population Fragmented Nuclei (%) (U2OS; [6]): 23% and 12%
- Population Healthy Nuclei (%) (U2OS; [6]): 68% and 77%
- Population Hoechst High Intensity Objects (%) (U2OS; [6]): 2% and 1%
- Population Membrane Permeable-Phenotype (%) (U2OS; [6]): 7% and 1%
- Population Mitochondria Different-Phenotype (%) (U2OS; [6]): 3% and 2%
- Population Mitotic Cells (%) (U2OS; [6]): 21% and 13%
- Population Normal (%) (U2OS; [6]): 97% and 98%
- Population Pyknosed Nuclei (%) (U2OS; [6]): 8% and 10%
- Population Tubulin-Different-Phenotype (%) (U2OS; [6]): 4% and 0%
- Total Cell Count (U2OS; [6]): 277 and 152
- Population Apoptotic (%) (U2OS; [1]): 88% and 75%
- Population Fragmented Nuclei (%) (U2OS; [1]): 34% and 23%
- Population Healthy Nuclei (%) (U2OS; [1]): 56% and 70%
- Population Hoechst High Intensity Objects (%) (U2OS; [1]): 1% and 2%
- Population Membrane Permeable-Phenotype (%) (U2OS; [1]): 6% and 4%
- Population Mitochondria Different-Phenotype (%) (U2OS; [1]): 1% and 3%
- Population Mitotic Cells (%) (U2OS; [1]): 11% and 25%
- Population Normal (%) (U2OS; [1]): 98% and 97%
- Population Pyknosed Nuclei (%) (U2OS; [1]): 8% and 5%
- Population Tubulin-Different-Phenotype (%) (U2OS; [1]): 4% and 3%
- Total Cell Count (U2OS; [1]): 197 and 142
- Population Apoptotic (%) (U2OS; [2]): 69% and 93%
- Population Fragmented Nuclei (%) (U2OS; [2]): 21% and 13%
- Population Healthy Nuclei (%) (U2OS; [2]): 68% and 77%
- Population Hoechst High Intensity Objects (%) (U2OS; [2]): 1% and 2%
- Population Membrane Permeable-Phenotype (%) (U2OS; [2]): 9% and 7%
- Population Mitochondria Different-Phenotype (%) (U2OS; [2]): 2% and 3%
- Population Normal (%) (U2OS; [2]): 98% and 97%
- Population Pyknosed Nuclei (%) (U2OS; [2]): 10% and 8%
- Population Tubulin-Different-Phenotype (%) (U2OS; [2]): 2%
- Total Cell Count (U2OS; [2]): 319 and 183
- Population Apoptotic (%) (U2OS; [3]): 78%
- Population Fragmented Nuclei (%) (U2OS; [3]): 28% and 19%
- Population Healthy Nuclei (%) (U2OS; [3]): 65% and 71%
- Population Hoechst High Intensity Objects (%) (U2OS; [3]): 2% and 1%
- Population Membrane Permeable-Phenotype (%) (U2OS; [3]): 5% and 4%
- Population Mitochondria Different-Phenotype (%) (U2OS; [3]): 2% and 3%
- Population Mitotic Cells (%) (U2OS; [3]): 21%
- Population Normal (%) (U2OS; [3]): 97% and 98%
- Population Pyknosed Nuclei (%) (U2OS; [3]): 5% and 9%
- Population Tubulin-Different-Phenotype (%) (U2OS; [3]): 4% and 2%
- Total Cell Count (U2OS; [3]): 269 and 206
- Population Apoptotic (%) (U2OS; [4]): 91% and 87%
- Population Fragmented Nuclei (%) (U2OS; [4]): 18% and 15%
- Population Healthy Nuclei (%) (U2OS; [4]): 71% and 73%
- Population Hoechst High Intensity Objects (%) (U2OS; [4]): 4% and 2%
- Population Membrane Permeable-Phenotype (%) (U2OS; [4]): 4%
- Population Mitochondria Different-Phenotype (%) (U2OS; [4]): 2% and 3%
- Population Mitotic Cells (%) (U2OS; [4]): 8% and 12%
- Population Normal (%) (U2OS; [4]): 95% and 97%
- Population Pyknosed Nuclei (%) (U2OS; [4]): 9% and 11%
- Population Tubulin-Different-Phenotype (%) (U2OS; [4]): 1% and 2%
- Total Cell Count (U2OS; [4]): 397 and 285
